Measured values reported in ChEMBL document CHEMBL1926518, “Synthesis of macrolones with central piperazine ring in the linker and its influence on antibacterial activity” (2011).
In brackets after ≈: the same amount, converted by molar mass.

Legend:
Format in all cases: functional
Streptococcus pneumoniae [1] = experiment: Antibacterial activity against inducible macrolide-resistant, constitutive licosamide and streptogramin-resistant Streptococcus pneumoniae 134 GR-Micro by broth microdilution technique
Method in brief: (§1)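 MICs were determined by CLSI broth microdilution, with double dilutions of compound. In the streptococcal medium, 5% horse serum replaced lysed blood. Streptococci were grown on Columbia agar with 5% sheep blood before testing. Results are given in µg/mL.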

Haemophilus influenzae = experiment: Antibacterial activity against Haemophilus influenzae ATCC 49247 by broth microdilution technique
Method in brief: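 MIC by broth microdilution per CLSI guidelines with doubling dilutions of compounds. Before testing, organisms were grown on Mueller-Hinton chocolate agar. Values reported in µg/mL.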

Streptococcus pyogenes [2] = experiment: Antibacterial activity against efflux-mediated macrolide-resistant Streptococcus pyogenes 3 Finland by broth microdilution technique; method in brief: as §1
Streptococcus pyogenes [3] = experiment: Antibacterial activity against inducible macrolide, licosamide and streptogramin-resistant Streptococcus pyogenes Finland 11 by broth microdilution technique; method in brief: as §1
Streptococcus pneumoniae [4] = experiment: Antibacterial activity against erythromycin-sensitive Streptococcus pneumoniae SP030 by broth microdilution technique
Method in brief: (§2)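 Streptococcal MICs by CLSI broth microdilution with doubling dilutions, but with 5% horse serum in the medium in place of lysed blood. Before testing, strains were grown on Columbia agar with 5% sheep blood. Values reported in µg/mL.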

Streptococcus pneumoniae [5] = experiment: Antibacterial activity against efflux-mediated macrolide-resistant Streptococcus pneumoniae Ci137 by broth microdilution technique; method in brief: as §1
Staphylococcus aureus [6] = experiment: Antibacterial activity against erythromycin-sensitive Staphylococcus aureus ATCC 13709 by broth microdilution technique
Method in brief: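 MIC by broth microdilution per CLSI guidelines with doubling dilutions of compounds. Before testing, staphylococci were grown on Mueller–Hinton agar. Values reported in µg/mL.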

Moraxella catarrhalis = experiment: Antibacterial activity against Moraxella catarrhalis ATCC 23246 by broth microdilution technique
Method in brief: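 MIC by broth microdilution per CLSI guidelines with doubling dilutions of compounds. Before testing, organisms were grown on Columbia agar with 5% sheep blood. Values reported in µg/mL.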

Streptococcus pyogenes [7] = experiment: Antibacterial activity against erythromycin-sensitive Streptococcus pyogenes 3565 by broth microdilution technique; method in brief: as §2
Staphylococcus aureus [8] = experiment: Antibacterial activity against constitutive macrolide, licosamide and streptogramin-resistant Staphylococcus aureus PK2 by broth microdilution technique
Method in brief: (§3)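 MICs were determined by CLSI broth microdilution, with double dilutions of compound. Staphylococci were grown on Mueller–Hinton agar before testing. Results are given in µg/mL.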

Staphylococcus aureus [9] = experiment: Antibacterial activity against efflux-mediated macrolide-resistant Staphylococcus aureus PK1 by broth microdilution technique; method in brief: as §3
Staphylococcus aureus [10] = experiment: Antibacterial activity against inducible macrolide, licosamide and streptogramin-resistant Staphylococcus aureus 90256/97 by broth microdilution technique; method in brief: as §3
Streptococcus pyogenes [11] = experiment: Antibacterial activity against constitutive macrolide, licosamide and streptogramin-resistant Streptococcus pyogenes 166 GR-Micro by broth microdilution technique; method in brief: as §1
Streptococcus pneumoniae [12] = experiment: Antibacterial activity against constitutive macrolide, licosamide and streptogramin-resistant Streptococcus pneumoniae 58 Spain by broth microdilution technique; method in brief: as §1

Structure (SMILES) | MIC (Streptococcus pneumoniae [1]) [µg/mL] | MIC (Haemophilus influenzae) [µg/mL] | MIC (Streptococcus pyogenes [2]) [µg/mL] | MIC (Streptococcus pyogenes [3]) [µg/mL] | MIC (Streptococcus pneumoniae [4]) [µg/mL] | MIC (Streptococcus pneumoniae [5]) [µg/mL] | MIC (Staphylococcus aureus [6]) [µg/mL] | MIC (Moraxella catarrhalis) [µg/mL] | MIC (Streptococcus pyogenes [7]) [µg/mL] | MIC (Staphylococcus aureus [8]) [µg/mL] | MIC (Staphylococcus aureus [9]) [µg/mL] | MIC (Staphylococcus aureus [10]) [µg/mL] | MIC (Streptococcus pyogenes [11]) [µg/mL] | MIC (Streptococcus pneumoniae [12]) [µg/mL]
CCOC(=O)c1cn(CC)c2ccc(C#CCN3CCN(C(=O)OC(C)(C)C)CC3)cc2c1=O | > 64 | > 64 | > 64 | > 64 | > 64 | > 64 | > 64 | > 64 | > 64 | > 64 | > 64 | > 64 | > 64 | > 64
CCOC(=O)c1cn(CC)c2ccc(C#CCN3CCNCC3)cc2c1=O | > 64 | > 64 | > 64 | > 64 | > 64 | > 64 | > 64 | > 64 | > 64 | > 64 | > 64 | > 64 | > 64 | > 64
CCOC(=O)c1cn(C2CC2)c2ccc(C#CCN3CCN(C(=O)OC(C)(C)C)CC3)cc2c1=O | > 64 | > 64 | > 64 | > 64 | > 64 | > 64 | > 64 | > 64 | > 64 | > 64 | > 64 | > 64 | > 64 | > 64
CCOC(=O)c1cn(C2CC2)c2ccc(C#CCN3CCNCC3)cc2c1=O | > 64 | > 64 | > 64 | > 64 | > 64 | > 64 | > 64 | > 64 | > 64 | > 64 | > 64 | > 64 | > 64 | > 64
CCOC(=O)c1cn(CC)c2ccc(/C=C/CN3CCN(C(=O)OC(C)(C)C)CC3)cc2c1=O | > 64 | > 64 | > 64 | > 64 | 64 (≈ 136 µM) | > 64 | > 64 | > 64 | > 64 | > 64 | > 64 | > 64 | > 64 | > 64
CCOC(=O)c1cn(CC)c2ccc(/C=C/CN3CCNCC3)cc2c1=O | > 64 | > 64 | > 64 | > 64 | 64 (≈ 173 µM) | > 64 | > 64 | > 64 | > 64 | > 64 | > 64 | > 64 | > 64 | > 64
CCOC(=O)c1cn(CC)c2ccc(C#CCN3CCN(CCC(=O)O[C@H]4[C@H](C)O[C@@H](O[C@H]5[C@H](C)[C@@H](O[C@@H]6O[C@H](C)C[C@H](N(C)C)[C@H]6O)[C@](C)(OC)C[C@@H](C)C(=O)[C@H](C)[C@@H](O)[C@](C)(O)[C@@H](CC)OC(=O)[C@@H]5C)C[C@@]4(C)OC)CC3)cc2c1=O | 1 (≈ 0.855 µM) | 4 (≈ 3.42 µM) | – | ≤ 0.125 | ≤ 0.125 | ≤ 0.125 | 0.25 (≈ 0.214 µM) | 1 (≈ 0.855 µM) | ≤ 0.125 | > 64 | 32 (≈ 27.4 µM) | > 64 | 8 (≈ 6.84 µM) | ≤ 0.125
CCOC(=O)c1cn(C2CC2)c2ccc(C#CCN3CCN(CCC(=O)O[C@H]4[C@H](C)O[C@@H](O[C@H]5[C@H](C)[C@@H](O[C@@H]6O[C@H](C)C[C@H](N(C)C)[C@H]6O)[C@](C)(OC)C[C@@H](C)C(=O)[C@H](C)[C@@H](O)[C@](C)(O)[C@@H](CC)OC(=O)[C@@H]5C)C[C@@]4(C)OC)CC3)cc2c1=O | 4 (≈ 3.39 µM) | > 64 | ≤ 0.125 | 0.5 (≈ 0.423 µM) | ≤ 0.125 | ≤ 0.125 | 4 (≈ 3.39 µM) | 4 (≈ 3.39 µM) | ≤ 0.125 | > 64 | > 64 | > 64 | 16 (≈ 13.5 µM) | 4 (≈ 3.39 µM)
CCOC(=O)c1cn(CC)c2ccc(CCCN3CCN(CCC(=O)O[C@H]4[C@H](C)O[C@@H](O[C@H]5[C@H](C)[C@@H](O[C@@H]6O[C@H](C)C[C@H](N(C)C)[C@H]6O)[C@](C)(OC)C[C@@H](C)C(=O)[C@H](C)[C@@H](O)[C@](C)(O)[C@@H](CC)OC(=O)[C@@H]5C)C[C@@]4(C)OC)CC3)cc2c1=O | 16 (≈ 13.6 µM) | > 64 | ≤ 0.125 | 0.25 (≈ 0.213 µM) | ≤ 0.125 | ≤ 0.125 | 4 (≈ 3.41 µM) | 4 (≈ 3.41 µM) | ≤ 0.125 | > 64 | > 64 | > 64 | 16 (≈ 13.6 µM) | 8 (≈ 6.82 µM)
CCOC(=O)c1cn(C2CC2)c2ccc(CCCN3CCN(CCC(=O)O[C@H]4[C@H](C)O[C@@H](O[C@H]5[C@H](C)[C@@H](O[C@@H]6O[C@H](C)C[C@H](N(C)C)[C@H]6O)[C@](C)(OC)C[C@@H](C)C(=O)[C@H](C)[C@@H](O)[C@](C)(O)[C@@H](CC)OC(=O)[C@@H]5C)C[C@@]4(C)OC)CC3)cc2c1=O | 16 (≈ 13.5 µM) | > 64 | ≤ 0.125 | 0.5 (≈ 0.422 µM) | ≤ 0.125 | ≤ 0.125 | 4 (≈ 3.37 µM) | 4 (≈ 3.37 µM) | ≤ 0.125 | > 64 | > 64 | > 64 | 16 (≈ 13.5 µM) | 4 (≈ 3.37 µM)
CCOC(=O)c1cn(CC)c2ccc(C#CCN3CCN(CCC(=O)O[C@H]4[C@H](C)O[C@@H](O[C@H]5[C@H](C)[C@@H](O[C@@H]6O[C@H](C)C[C@H](N(C)C)[C@H]6O)[C@](C)(O)C[C@@H](C)CN(C)[C@H](C)[C@@H](O)[C@](C)(O)[C@@H](CC)OC(=O)[C@@H]5C)C[C@@]4(C)OC)CC3)cc2c1=O | ≤ 0.125 | 4 (≈ 3.42 µM) | ≤ 0.125 | ≤ 0.125 | ≤ 0.125 | ≤ 0.125 | 1 (≈ 0.854 µM) | 1 (≈ 0.854 µM) | ≤ 0.125 | > 64 | 16 (≈ 13.7 µM) | > 64 | 32 (≈ 27.3 µM) | ≤ 0.125
CCOC(=O)c1cn(CC)c2ccc(CCCN3CCN(CCC(=O)O[C@H]4[C@H](C)O[C@@H](O[C@H]5[C@H](C)[C@@H](O[C@@H]6O[C@H](C)C[C@H](N(C)C)[C@H]6O)[C@](C)(O)C[C@@H](C)CN(C)[C@H](C)[C@@H](O)[C@](C)(O)[C@@H](CC)OC(=O)[C@@H]5C)C[C@@]4(C)OC)CC3)cc2c1=O | ≤ 0.125 | 2 (≈ 1.7 µM) | 0.5 (≈ 0.426 µM) | ≤ 0.125 | ≤ 0.125 | ≤ 0.125 | 1 (≈ 0.851 µM) | 0.25 (≈ 0.213 µM) | ≤ 0.125 | > 64 | 64 (≈ 54.5 µM) | > 64 | 32 (≈ 27.2 µM) | ≤ 0.125
CCOC(=O)c1cn(C2CC2)c2ccc(CCCN3CCN(CCC(=O)O[C@H]4[C@H](C)O[C@@H](O[C@H]5[C@H](C)[C@@H](O[C@@H]6O[C@H](C)C[C@H](N(C)C)[C@H]6O)[C@](C)(O)C[C@@H](C)CN(C)[C@H](C)[C@@H](OC)[C@](C)(O)[C@@H](CC)OC(=O)[C@@H]5C)C[C@@]4(C)OC)CC3)cc2c1=O | > 64 | 16 (≈ 13.3 µM) | 1 (≈ 0.833 µM) | 0.25 (≈ 0.208 µM) | ≤ 0.125 | ≤ 0.125 | 4 (≈ 3.33 µM) | – | ≤ 0.125 | > 64 | > 64 | > 64 | 32 (≈ 26.7 µM) | 32 (≈ 26.7 µM)
CC[C@H]1OC(=O)[C@H](C)[C@@H](O[C@H]2C[C@@](C)(OC)[C@@H](OC(=O)CCN3CCN(CCCc4ccc5c(c4)c(=O)c(C(=O)O)cn5CC)CC3)[C@H](C)O2)[C@H](C)[C@@H](O[C@@H]2O[C@H](C)C[C@H](N(C)C)[C@H]2O)[C@](C)(O)C[C@@H](C)CN(C)[C@H](C)[C@@H](OC)[C@]1(C)O | 16 (≈ 13.8 µM) | 1 (≈ 0.862 µM) | ≤ 0.125 | ≤ 0.125 | ≤ 0.125 | ≤ 0.125 | ≤ 0.125 | 0.5 (≈ 0.431 µM) | ≤ 0.125 | > 64 | 0.25 (≈ 0.215 µM) | 4 (≈ 3.45 µM) | 32 (≈ 27.6 µM) | ≤ 0.125
CC[C@H]1OC(=O)[C@H](C)[C@@H](O[C@H]2C[C@@](C)(OC)[C@@H](OCCCN3CCN(CCCc4ccc5c(c4)c(=O)c(C(=O)O)cn5CC)CC3)[C@H](C)O2)[C@H](C)[C@@H](O[C@@H]2O[C@H](C)C[C@H](N(C)C)[C@H]2O)[C@](C)(O)C[C@@H](C)CN(C)[C@H](C)[C@@H](O)[C@]1(C)O | 32 (≈ 28.3 µM) | 32 (≈ 28.3 µM) | 8 (≈ 7.06 µM) | 4 (≈ 3.53 µM) | ≤ 0.125 | 0.25 (≈ 0.221 µM) | 8 (≈ 7.06 µM) | – | 0.5 (≈ 0.442 µM) | > 64 | 32 (≈ 28.3 µM) | > 64 | > 64 | 8 (≈ 7.06 µM)
